ATG4B inhibitor: ATG4B protease inhibitors, primary screen, biochemical, fluorescence, uHTS. Cysteine protease ATG4B (Homo sapiens), Q9Y4P1. ATG4B cleavage of LC3-PLA2, NBD-HPC fluorescence, 1 h. inhibition, % at 8.33 µM. actives 0.51% (n = 340,000); in the data active means inhibition above about 40%
PRMT1 inh: PRMT1 methyltransferase inhibitors, primary screen, biochemical, fluorescence polarization; Protein arginine N-methyltransferase 1 (Homo sapiens), Q99873; recombinant PRMT1, activity-based probe fluorescence polarization; inhibition, % at 2.79 µM; actives 1.3% (n = 370,000); AID 652257, 2013;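 active means inhibition above about 21% made by adding two undisclosed values, limit read from the data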
SIAE primary: human SIAE inhibitors, primary screen, biochemical, fluorescence polarization, FP-Rh probe, 1536-well HTS; Sialate O-acetylesterase (Homo sapiens), Q9HAT2; SIAE FP-Rh probe binding; inhibition, % at 9.66 µM; actives 0.69% (n = 370,000); AID 1053197, 2014;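 active means inhibition above a cutoff: mean of compounds within the control limits plus 3 SD of those, cut at about 17% in these data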
TCR-CD3 inh: inhibitors of human TCR-CD3 interaction, primary screen, biochemical, fluorescence, TAMRA-labeled TCR probe. actives 0.37% (n = 360,000). T-cell receptor (TCR). inhibition, % at 9.4 µM. AID 651800, 2012; in the data active means inhibition above about 19%;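 further: recombinant mutant TCR 2C K166C tagged with TAMRA read by polarization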
mABHD4 FP: ABHD4 inhibitors, primary screen, biochemical, fluorescence polarization, mouse | actives 0.54% (n = 370,000) | purified mABHD4, FP-Rh probe fluorescence polarization | (Lyso)-N-acylphosphatidylethanolamine lipase (Mus musculus), Q8VD66 | AID 720543, 2013 | inhibition, % at 8.92 µM;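 active means inhibition exceeding the mean over every tested compound plus 3 SD, cut at about 30% in these data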
Target sequence (Q8VD66 whole entry, looked up): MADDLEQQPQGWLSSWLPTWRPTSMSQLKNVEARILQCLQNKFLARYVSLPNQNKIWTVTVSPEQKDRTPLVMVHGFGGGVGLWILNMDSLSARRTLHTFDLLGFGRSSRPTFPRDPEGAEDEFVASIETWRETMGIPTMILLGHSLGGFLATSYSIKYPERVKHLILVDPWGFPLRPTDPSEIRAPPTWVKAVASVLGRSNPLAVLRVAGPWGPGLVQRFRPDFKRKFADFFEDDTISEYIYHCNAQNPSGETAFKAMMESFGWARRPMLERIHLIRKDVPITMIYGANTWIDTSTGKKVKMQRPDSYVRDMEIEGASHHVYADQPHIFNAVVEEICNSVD
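Test system: mouse ABHD4 enzyme, wild type. Reagent: FP-Rh fluorescent activity-based probe, added after compound pre-incubation. Timing: pre-incubation 45 min, probe exposure 60 min, at 25 °C. Technique: FP readout, ex 525 nm / em 598 nm. Benchmarks: high control S159A mutant with DMSO, low control median of compound wells.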
HTRA1 inhibitor: HTRA1 serine protease inhibitors, primary screen, biochemical, fluorescence polarization, HTS; Q92743; recombinant HTRA1, FP-rhodamine activity-based probe; inhibition, % at 5.96 µM; actives 0.5% (n = 340,000); AID 504803, 2011; in the data active means inhibition above about 36%
SIAE confirm: human SIAE inhibitors, retest, confirmation, biochemical, fluorescence polarization, FP-Rh probe, triplicate; shares compounds with SIAE primary; SIAE FP-Rh activity-based probe; inhibition, % at 9.66 µM; actives 13% (n = 2,300); AID 1117263, 2014;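 active means mean inhibition of the replicates above the hit cutoff set in the primary screen, cut at about 17% in these data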;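 further: inhibitors lower polarization as more probe stays unbound to SIAE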
Hits are given with their value; i = inactive; nt = not tested or not shown. Only some compounds are listed: those with a hit (about 2.9% of all), similar ones and a draw of the others.

SMILES	ATG4B inhibitor	PRMT1 inh	SIAE primary	TCR-CD3 inh	mABHD4 FP	HTRA1 inhibitor	SIAE confirm
CC1Cc2nc(SCC(=O)NCc3ccccc3)n(Cc3ccccc3)c(=O)c2S1 (configuration not stated)	i	i	17.3	i	i	i	i
Fc1cc(F)c2nc(Nc3nc4cc5c(cc4s3)OCO5)sc2c1	i	i	25.4	i	i	i	84.9
CC(C)(C)n1nnnc1CN1C2CCC1CC(NC(=O)Nc1ccccc1)C2 (configuration not stated)	i	i	i	i	i	i	nt
CCOC(=O)CC[C@H]1CC[C@]2(CCCN(S(C)(=O)=O)C2)O1	nt	i	i	nt	i	nt	nt
CC(COc1ccc(C#N)c(F)c1)CN1CCC(C(O)(c2ccccc2)c2ccccc2)CC1 (configuration not stated)	nt	i	i	nt	i	nt	nt
COc1ccc(NC(=O)CSc2nnc(Cn3cnc4ccccc43)o2)cc1	i	i	18.0	i	i	i	i
CNc1ccc(OC)cc1-n1cnc(-c2ccc([N+](=O)[O-])cc2)c1	i	i	19.8	i	i	i	i
CN=c1scc(C)n1/N=C/c1cc(Br)c(O)c(Br)c1	i	i	i	i	i	i	nt
COc1ccc(Nc2nc(NCc3ccco3)nc(N/N=C/c3ccc(O)cc3)n2)cc1	i	i	28.5	i	i	i	i
Cc1nc(N2CCN(C(=O)COc3ccccc3C)CC2)c2c3c(sc2n1)CCCC3	nt	i	i	nt	i	nt	nt
COCC(=O)Nc1ccc(N2CCOCC2)c(S(=O)(=O)Nc2ccccc2OC)c1	i	i	i	i	i	i	nt
CC1CCCC(NC(=O)NC(=O)CCl)C1C (configuration not stated)	i	i	i	i	i	i	nt
CC(C)(C)c1cc(C(=O)N/N=C/c2ccc(F)cc2)n(-c2ccccc2)n1	i	i	i	i	i	i	nt
COc1ccc(Cl)cc1NC(=S)NCCc1ccc(S(N)(=O)=O)cc1	i	i	36.5	i	i	i	i
CCCCCn1cc(CCC(=O)Nc2ccc(Oc3cccnc3)cc2)c2ccccc21	nt	i	i	i	i	nt	nt
COc1ccc(CN(C)CC(=O)Nc2ccccc2C(F)(F)F)c(OC)c1	i	i	19.9	i	i	i	i
Nc1ncnc2c1ncn2[C@@H]1O[C@H](C(=O)N2CCC(F)(F)CC2)[C@@H](O)[C@H]1O	nt	i	52.0	i	i	nt	56.8
Nc1ncnc2c1ncn2[C@@H]1O[C@H](C(=O)N2CCC[C@@H]2C(=O)OCc2ccccc2)[C@@H](O)[C@H]1O	nt	i	28.0	i	i	nt	19.4
O=C(CSc1nnc2ccccn12)NC(=O)c1ccccc1	i	i	17.1	i	i	i	i
Cc1[nH]c(C)c(S(=O)(=O)NCc2ccco2)c1C(=O)N1CCCCC1	i	i	18.8	i	i	i	i
COc1ccc(CNC(=O)OC2CC3CC2[C@H]2CCCCN2C3)cc1 (some centres not stated)	nt	i	i	nt	i	nt	nt
CN1/C(=C\C(=O)Nc2ccc(Br)cc2)C(C)(C)c2ccccc21	i	i	26.0	i	i	i	i
O=C(CSc1nccc(=O)[nH]1)Nc1ccc(Br)c(Cl)c1	i	i	i	i	i	i	nt
COc1ccc(NS(=O)(=O)c2cc([N+](=O)[O-])ccc2NN=Cc2ccccc2OCC(=O)O)cc1	i	i	i	i	i	i	nt
COc1ccc(C2=NN(c3ccccc3)C(=O)/C2=C\c2ccc(O)c(OC)c2)cc1	i	i	19.0	i	i	i	i
SMILES	ATG4B inhibitor	PRMT1 inh	SIAE primary	TCR-CD3 inh	mABHD4 FP	HTRA1 inhibitor	SIAE confirm
O=C(NNc1c2ccccc2nc2ccccc12)c1cccc(O)c1	i	i	17.8	i	i	i	i
COc1ccc(OC)c(Nc2nc(NCCO)c3ccccc3n2)c1	i	i	i	i	i	i	nt
O=C(Cc1ccc(Nc2nc3ccc(Br)cc3[nH]2)cc1)NCCc1cccs1	i	i	20.0	i	i	i	i
O=S(=O)(N[C@H]1CCCC[C@@H]1N1CCOCC1)c1ccc(Cl)cc1	nt	i	i	nt	i	nt	nt
CN(Cc1ccccc1)C(=O)OCc1cn(Cc2ccccc2C(F)(F)F)nn1	nt	i	i	nt	i	nt	nt
Cc1ccc(S(=O)(=O)N/N=C\c2cn(CC(N)=O)c3ccccc23)cc1C	i	i	23.1	i	i	i	i
CNC(=S)N1CCc2ccccc2C1	i	i	29.7	i	i	i	i
CCc1ccccc1NC(=O)CNC(=O)c1cc(C2CC2)nc2c1cnn2C(C)C	i	i	i	i	i	i	nt
O=C(NCc1ccco1)c1cccc(Nc2nc3ccc(Br)cc3[nH]2)c1	i	i	41.0	i	i	i	i
COc1ccc2[nH]c3c(N4CCC(O)(c5cccc(C(F)(F)F)c5)CC4)ncnc3c2c1	i	i	17.8	i	i	i	i
CC(C)CN(C(=O)COC(=O)Cn1cnc2ccccc2c1=O)C1CCS(=O)(=O)C1 (configuration not stated)	i	i	i	i	i	i	nt
COC(=O)N1CCC[C@H]1c1cccc2[nH]cc(C)c12	nt	i	i	nt	i	nt	nt
Cc1nn(-c2ccccc2)c2sc(C(=O)N3CCN(S(=O)(=O)c4ccc(Br)s4)CC3)cc12	nt	i	i	nt	i	nt	nt
CC(=O)NNC(=O)CCn1nnc(-c2ccc(Cl)cc2)n1	i	i	20.9	i	i	i	i
CN(C(=O)c1cccc(N2C(=O)C3C4C=CC(C4)C3C2=O)c1)C1CCCCC1 (configuration not stated)	i	i	18.8	i	i	i	i
COC(CNC(=O)[C@H](Cc1c[nH]c2ccccc12)NC1(C(=O)NCc2ccccc2)CCCCC1)OC	nt	i	i	nt	i	nt	nt
Cn1c(SCC(=O)NC(=O)c2cccc([N+](=O)[O-])c2)nnc1-c1ccc(F)cc1	i	i	22.8	i	i	i	i
CC(=O)N1c2ccc(S(=O)(=O)NCc3ccccc3Cl)cc2CC1C (configuration not stated)	i	i	17.5	i	i	i	i
O=[N+]([O-])c1cccc(N=Cc2ccccc2)c1	i	i	i	i	i	i	nt
CN1c2ccc(C#CC3CC3)cc2[C@@H]2[C@@H](CCN2C(=O)C2CCOCC2)[C@H]1CO	nt	i	i	nt	i	nt	nt
COc1cc(CNc2cccc3[nH]c(C(F)(F)F)nc23)cc(OC)c1	i	i	18.2	i	i	i	i
Cc1[nH]c2ccccc2c1CC(=O)Nc1ccc(Nc2ccccc2)cc1	nt	i	i	i	i	nt	nt

Source: PubChem (several laboratories)
